Compound activity from PubChem BioAssay.
TRPC6 inh: mouse TRPC6 channel inhibitors, primary screen, cell-based, HEK293, membrane potential dye. AID 2553, 2010. Short transient receptor potential channel 6 (Mus musculus), Q61143. 310,000 tested, 1.1% active. ACh-evoked depolarization; active compounds read low. B-score at 10 µM;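 active = B-score under library mean minus 3 SD, initial fluorescence not abnormally high, positive integrated signal ratio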;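 also: B-score derived from integrated fluorescence ratio over the kinetic read; more negative B-score means stronger inhibition of depolarization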
TRPC4 PAM: positive allosteric modulators of TRPC4, primary screen, cell-based, mouse TRPC4beta, HEK293 mu-opioid, Fluo-4 calcium; B-score at 10 µM; 310,000 tested, 0.42% active; AID 2227, 2009; Short transient receptor potential channel 4 (Mus musculus), Q9QUQ5; DAMGO EC20, Fluo-4 Ca2+ flux; active compounds read high;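 active = B-score of calcium response area above 5 SD of library B-scores, with initial fluorescence ratio within 5 SD of library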;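 also: B-score of integrated fluorescence ratio over time as area under calcium response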
Target sequence (Q9QUQ5 whole entry, looked up): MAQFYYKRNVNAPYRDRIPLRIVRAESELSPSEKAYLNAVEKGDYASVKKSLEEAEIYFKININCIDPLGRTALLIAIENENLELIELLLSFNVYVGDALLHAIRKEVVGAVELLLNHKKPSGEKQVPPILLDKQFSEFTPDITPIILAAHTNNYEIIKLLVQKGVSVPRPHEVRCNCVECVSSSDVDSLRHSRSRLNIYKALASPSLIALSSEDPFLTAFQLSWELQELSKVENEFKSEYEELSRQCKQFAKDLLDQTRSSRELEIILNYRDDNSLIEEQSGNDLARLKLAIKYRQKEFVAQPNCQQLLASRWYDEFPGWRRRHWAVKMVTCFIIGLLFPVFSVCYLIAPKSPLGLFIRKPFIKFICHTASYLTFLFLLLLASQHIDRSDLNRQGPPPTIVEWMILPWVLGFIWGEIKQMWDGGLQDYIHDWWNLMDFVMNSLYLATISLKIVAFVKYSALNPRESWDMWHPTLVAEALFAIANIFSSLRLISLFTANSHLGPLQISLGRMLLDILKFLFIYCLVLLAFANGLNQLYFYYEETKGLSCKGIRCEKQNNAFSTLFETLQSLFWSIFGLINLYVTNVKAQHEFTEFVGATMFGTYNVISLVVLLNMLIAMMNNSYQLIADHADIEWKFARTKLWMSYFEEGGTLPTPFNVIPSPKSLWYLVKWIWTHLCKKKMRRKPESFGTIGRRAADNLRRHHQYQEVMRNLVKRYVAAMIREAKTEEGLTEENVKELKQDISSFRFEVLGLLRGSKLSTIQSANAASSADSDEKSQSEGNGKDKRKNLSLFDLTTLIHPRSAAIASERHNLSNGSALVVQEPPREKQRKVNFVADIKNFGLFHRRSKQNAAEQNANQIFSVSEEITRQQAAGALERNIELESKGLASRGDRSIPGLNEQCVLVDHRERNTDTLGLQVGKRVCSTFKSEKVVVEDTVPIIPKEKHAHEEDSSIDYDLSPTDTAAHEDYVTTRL
TRPC4 act: activators of mouse TRPC4 channel, primary screen, Fluo4 calcium, HEK293 TRPC4beta/mu-opioid cells. Fluo4 calcium fluorescence; active compounds read high. B-score at 10 µM. 310,000 tested, 0.49% active. AID 2237, 2010;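 active = B-score above 5 SD of library B-scores, and initial fluorescence ratio not above library mean plus 5 SD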;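 also: positive B-score marks a calcium rise read as TRPC4 activation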
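system = HEK293 cells stably co-expressing mouse TRPC4beta and mu-opioid receptor | schedule = Fluo4 dye loading 45 min at room temperature, 110 s recording | measure = B-scored integrated calcium fluorescence ratio | signal = Fluo4 calcium-sensitive dye fluorescence, kinetic, 1 Hz baseline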
TRPC6 activator: mouse TRPC6 channel activators, primary screen, cell-based, HEK293, membrane potential dye; HEK293-TRPC6 membrane potential dye fluorescence; active compounds read high; Short transient receptor potential channel 6 (Mus musculus), Q61143; B-score at 10 µM; 310,000 tested, 0.13% active;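 active = B-score of the integrated fluorescence ratio above library mean plus 3 SD, and starting fluorescence ratio within library mean plus 5 SD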;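 also: higher score means more depolarization so channel activation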
TRPC4 inh: inhibitors of mouse TRPC4 channel, primary screen, Fluo4 calcium, HEK293 TRPC4beta/mu-opioid cells | 300,000 tested, 0.39% active | AID 2247, 2010 | DAMGO-evoked Fluo4 calcium flux; active compounds read low | Short transient receptor potential channel 4 (Mus musculus), Q9QUQ5 | B-score at 10 µM;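 active = B-score over 3 SD under the library average, no early fluorescence shift, positive overall ratio signal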
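Test system – stable TRPC4beta/mu-opioid receptor HEK293 cells · Probe or stimulus – DAMGO, a submaximal dose followed by a maximal one · Dosing – one concentration per compound · Signal – Fluo4 calcium fluorescence by kinetic imaging, 5 s 1 Hz baseline · Evaluation – per-well B score of integrated baseline-normalized Fluo4 ratio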
TRPC4 spec 2: second check of whether TRPC6 inhibitors also affect mouse TRPC4 | shares compounds with TRPC6 inh | AID 2776 | 920 tested, 42% active | HEK293 TRPC4/MOR, membrane potential dye fluorescence; channel activated by saturating DAMGO dose | inhibition, % at 10 µM;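 active = compounds whose fluorescence signal differed from control wells by over 3 SD, either direction, in both duplicate plates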
TRPC4 spec: mouse TRPC4 modulation by TRPC6 hits, confirmation, selectivity assay for TRPC6 inhibitor project, cell-based, HEK293 TRPC4/mu-opioid, membrane potential dye. membrane potential fluorescence. 920 tested, 61% active. shares compounds with TRPC6 inh. AID 2777, 2010. activity change, negative = inhibition, % at 10 µM;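 active = rise or fall in signal beyond 3 SD of buffer-only wells in both replicate plates, either sign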;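 also: integrated kinetic ratio of fluorescence range over baseline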
HEK293 MPD ctr 2-1: nonspecific membrane potential effects, parental HEK293, confirmation, counter-screen for TRPC6 inhibitor project, cell-based, second counter screen. 920 tested, 31% active. shares compounds with TRPC6 inh. signal change vs control, % at 10 µM. parental HEK293 membrane potential dye fluorescence; maximal acetylcholine challenge after compound addition;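 active = membrane potential signal moving either way by over 3 SD of the maximum-effect control, in both duplicate plates, meaning non-specific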
HEK293 MPD ctr-1: membrane potential modulation in parental HEK293, confirmation, counter-screen for TRPC6 inhibitor project, cell-based; shares compounds with TRPC6 inh; parental HEK293 membrane potential dye fluorescence; membrane potential signal change, % at 10 µM; 920 tested, 60% active;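 active = membrane potential signal shifting up or down by more than 3 SD of buffer-only wells, on both duplicate plates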
HEK293 MPD ctr-2: parental HEK293 membrane potential modulation, confirmation, counter-screen for TRPC6 modulator project, cell-based; membrane potential dye fluorescence; shares compounds with TRPC6 inh; membrane potential signal change, % at 10 µM; AID 488924, 2010; 2,400 tested, 51% active;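 active = membrane potential signal moves up or down beyond 5 SD from buffer-only wells, on both duplicate plates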
HEK293 MPD ctr 2-2: second check of TRPC6 modulator effects in parental HEK293 cells | 2,400 tested, 14% active | inhibition, % at 10 µM | shares compounds with TRPC6 inh | AID 488926 | membrane potential dye fluorescence; after compound, maximal acetylcholine stimulation;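 active = membrane potential signal drops by more than 5 SD from the mean control signal, in both duplicate plates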;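 also: plate controls were acetylcholine ECmax control wells for no effect and buffer only wells for full effect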
TRPC4 ctr mod: TRPC4 modulation by TRPC6 hit compounds, confirmation, selectivity assay for TRPC6 modulator project, cell-based, HEK293 TRPC4/mu-opioid, membrane potential dye, mouse. shares compounds with TRPC6 inh. membrane potential fluorescence. percent change from control (negative = decrease, positive = increase), % at 10 µM. 2,400 tested, 69% active;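 active = membrane potential signal moved up or down beyond 5 SD of buffer control wells, in both duplicate plates, actives on both sides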;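 also: plate controls were assay buffer wells for no effect and DAMGO maximal-effect wells for full effect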
TRPC4 ctr inh 2: second selectivity test of TRPC6 modulators against mouse TRPC4; shares compounds with TRPC6 inh; HEK293 TRPC4/mu-opioid, membrane potential dye fluorescence; stimulated with maximal-effect DAMGO; inhibition, % at 10 µM; 2,400 tested, 55% active;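 active = drop in membrane potential signal beyond 5 SD of the control wells in both duplicate plates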;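 also: TRPC4 counter screen for TRPC6 hits run under conditions tuned for TRPC6 not TRPC4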
TRPC6 inh conf: mouse TRPC6 channel inhibitors, confirmation, HEK293 cells, membrane potential dye, duplicate; ACh-evoked depolarization; 3,300 tested, 43% active; shares compounds with TRPC6 inh; inhibition, % at 10 µM; AID 488960, 2010;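 active = fluorescence ratio falls more than 5 SD below the full-stimulation control mean, in both duplicate runs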;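 also: integrated fluorescence ratio of peak minus minimum over baseline after agonist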
TRPC6 act confirm: mouse TRPC6 channel activators, confirmation, HEK293 cells, membrane potential dye, duplicate. shares compounds with TRPC6 inh. AID 488961, 2010. activation, % at 10 µM. HEK293-TRPC6 membrane potential dye fluorescence, FDSS. 2,800 tested, 11% active;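 active = ratio signal rise beyond 5 SD above unstimulated control wells' mean, seen in both duplicate runs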;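 also: plate controls were buffer EC0 wells for no effect and acetylcholine ECmax response for full effect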
Starred values were filed as active, the others as inactive; i = inactive; . = no result shown. Rows were chosen to be rich in hits. Some 2.3% of all compounds tested hit in one or more screens of this group.

SMILES	TRPC6 inh	TRPC4 PAM	TRPC4 act	TRPC6 activator	TRPC4 inh	HEK293 MPD ctr-2	HEK293 MPD ctr 2-2	TRPC4 ctr mod	TRPC4 ctr inh 2	TRPC6 inh conf	TRPC6 act confirm	others
Cn1c(=O)n(Cc2ccc(F)cc2)c(=O)c2c1nc1n2CCCN1Cc1ccccc1	-5.1*	i	i	i	i	i	i	i	i	i	i
CC(=O)c1ccc2cccc3c2c1N=CN3C	-8.9*	i	i	i	i	-146%*	68%*	-66%*	50%*	50%*	i
Fc1ccc(Nc2nnc(C(F)(F)F)s2)cc1Cl	-8.8*	i	i	i	i	.	.	.	.	61%*	i	TRPC4 spec 2=i;TRPC4 spec=i;HEK293 MPD ctr 2-1=i;HEK293 MPD ctr-1=i
CC(=O)c1ccc(Nc2nc(=O)c3cccnc3s2)cc1	-5.8*	i	i	i	i	-176%*	i	-33%*	i	i	i
Oc1ccc(Cl)cc1Nc1nc(NCC2CCCO2)c2ccccc2n1 (configuration not stated)	i	i	i	i	i	.	.	.	.	.	.
CCOC(=O)COc1c(OC)cc(Cl)cc1C1NC(=O)NC(C)=C1C(C)=O (configuration not stated)	i	i	i	i	i	.	.	.	.	.	.
COc1cc2[nH]c(=O)n3nc(-c4ccccc4)nc3c2cc1OC	i	i	i	i	i	.	.	.	.	.	.
CCc1cccc(OCCCCNCCCOC)c1	i	i	i	i	i	.	.	.	.	.	.
C[n+]1cccc2ccc3c(c21)OC(N)=C(C#N)C3c1ccccc1 (configuration not stated)	-9.2*	i	i	i	i	-284%*	80%*	-48%*	60%*	74%*	i
CCOC(=O)C1(CCOc2ccccc2)CCN(Cc2ccc(O)cc2)CC1	i	i	i	i	i	.	.	.	.	.	.
Cc1cc(N2CCOCC2)nc2ccc(NC(=O)CCC(=O)N3CCN(c4ccccc4)CC3)cc12	i	i	i	i	i	.	.	.	.	.	.
O=C(Nc1ccccc1)/C(=C\c1ccc(F)cc1)NC(=O)c1ccco1	i	i	i	i	i	.	.	.	.	.	.
Cc1cccn2c(CNCCc3ccccn3)c(C(=O)N3CCOCC3)nc12	i	i	171*	i	i	.	.	.	.	.	.
CN(C)S(=O)(=O)c1ccc(S(=O)(=O)N2CCCC(C(=O)NC3CCCC3)C2)cc1 (configuration not stated)	i	i	i	i	i	.	.	.	.	.	.
CC(=O)Nc1ccccc1OCC(=O)NCCC1=CCCCC1	i	i	i	i	i	.	.	.	.	.	.
COc1ccc(Nc2ccnc3ccccc23)cc1	-8.5*	i	i	i	i	.	.	.	.	54%*	i	TRPC4 spec 2=54%*;TRPC4 spec=-25%*;HEK293 MPD ctr 2-1=i;HEK293 MPD ctr-1=-284%*
COc1cccc(CNc2ccc([N+](=O)[O-])cc2C)c1	i	i	i	i	i	.	.	.	.	.	.
COc1ccc(CCn2c(=N)c(C(=O)NC3CCCC3)cc3c(=O)n4cccc(C)c4nc32)cc1	-5.3*	i	i	i	i	-121%*	i	-38%*	49%*	36%*	i
COc1ccc(NC(=O)CCSc2nc(C)cs2)cc1	i	i	i	i	i	.	.	.	.	.	.
COCc1[nH]nc2c1C(c1c(F)cccc1Cl)C(C#N)=C(N)O2 (configuration not stated)	-5.6*	i	i	i	i	i	i	i	i	i	i
COc1ccccc1/C=C/CN1CCC(n2nccc2NC(=O)CCc2ccccc2)CC1	i	i	i	i	i	.	.	.	.	.	.
Cc1cc(C(=O)NC2CCCCC2C)c2ccccc2n1 (configuration not stated)	i	i	i	i	i	.	.	.	.	.	.
Cc1cc(C)n(-c2nc(NCc3cccnc3)c3c4c(sc3n2)COC(C)(C)C4)n1	-7.4*	i	i	i	i	.	.	.	.	i	i	TRPC4 spec 2=i;TRPC4 spec=i;HEK293 MPD ctr 2-1=i;HEK293 MPD ctr-1=i
